Assay outcomes (PubChem BioAssay)
Hits are enriched below; roughly 9.5% of the tested compounds scored in any of these assays.
D1 allo mod = D1 CRE-luciferase signal change, two-sided – cell-based, HEK293 D1, dopamine EC30, D1 allosteric modulator project, primary screen; D(1A) dopamine receptor (Homo sapiens), P21728; dopamine EC30 potentiation; actives deviate in either direction; B-score at 10 µM; 58,000 compounds, 5.9% hits; AID 641, 2007;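 active = luminescence count or its row- and column-corrected plate score outside the 99.7% band of the plate's sample wells, on either side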
M1 ag = M1 muscarinic receptor agonists, primary screen, CHO-M1 cells, Fluo-4 calcium, agonist mode. Fluo-4 calcium fluorescence; hits give high values. B-score at 10 µM. 64,000 compounds, 3% hits;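 active = fluorescence rise, raw or as B-score row- and column-corrected plate score, outside the 99.7% band of its plate's samples, either direction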
Jurkat tox 60K = cytotoxicity toward Jurkat T cells, primary screen, cytotoxicity control, cell-based, Jurkat E6.1, 60K MLSMR library; Jurkat E6.1 viability, ATP luminescence, 48 h; inhibition, % at 4 µM; 56,000 compounds, 1.2% hits; AID 463, 2006;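 active = inhibition above the mean inhibition of all tested compounds plus 3 SD, cut at about 28% in these data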
Htt clearance = clearance of mutant huntingtin inclusions, primary screen, imaging, HeLa Exon1htt(103Q)mCFP, confocal imaging; aggregate imaging; zero = plate's median compound well; inhibition, % at 1.5 µM; 47,000 compounds, 0.42% hits; AID 853, 2007;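 active = inhibition of aggregate fluorescence above about 70%, also judged a hit by eye on the cell image, limit read from the data, passing the limit was not always enough; inconclusive = no rule stated for this call; inactive = not judged a hit on image review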;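 note: cells exposed to compound for three days before fixation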
HEK293 NFkB inh = inhibitors of PMA/ionomycin-induced NF-kB reporter, primary screen, antigen receptor NF-kB inhibitor project, cell-based, HEK-293 luciferase reporter, luminescence; HEK-293 NF-kB luciferase reporter; inhibition, % at 3 µM; 62,000 compounds, 0.21% hits;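 active = inhibition above the mean of all tested compounds plus 3 SD, cut at about 40% in these data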
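Material: HEK-293 cells with stable firefly luciferase reporter driven by four HIV NF-kB elements / Also added: PMA plus ionomycin mix as NF-kB-activating stimulus / Compound dosing: 3 µM once, 0.30% DMSO / Times: 1 h pretreatment, 16 h stimulation, 37 °C / Signal: luminescence / Evaluation: per-plate % inhibition versus controls / Benchmarks: DMSO and 10 µM reference inhibitor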
M1 antag = antagonists of rat M1 muscarinic receptor. Muscarinic acetylcholine receptor M1 (Rattus norvegicus), P08482. CHO-M1 cells, Fluo-4 calcium, ACh EC80 antagonist mode; hits give low values. B-score at 10 µM. 64,000 compounds, 3.4% hits. AID 628, 2007;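 active = calcium fluorescence response, raw or row-and-column corrected B-score, differing from the plate sample mean either way at a set confidence level, mostly lower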
M1 ag confirm = rat M1 muscarinic receptor agonists, confirmation, CHO-M1 cells, Fluo-4 calcium, duplicate retest | shares compounds with M1 ag | Fluo-4 calcium fluorescence, agonist mode; actives lie on both sides | fluorescence change (max-min) at 10 µM | 1,700 compounds, 19% hits;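 active = fluorescence change differs from the solvent-only DMSO control mean at a set confidence level in both duplicate runs; inconclusive = differs from solvent-only control mean in just one of two runs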;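 note: an EC20 dose of acetylcholine follows compound addition during the same imaging run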
M4 ag counter = agonist activity at rat M4 receptor, confirmation, counter-screen for M1 allosteric modulator project, cell-based, agonist mode; 1,700 compounds, 9% hits; AID 1741, 2009; fluorescence change (max-min) at 10 µM; shares compounds with M1 ag; CHO M4/Gqi5 cells, Fluo-4 calcium fluorescence; actives lie on both sides;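 active = fluorescence change differing from the plate's solvent-only control wells at 99.7% confidence in both duplicates, whether higher or lower; inconclusive = differs from solvent controls in only one of two duplicates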
Target sequence (P08485 whole entry, looked up): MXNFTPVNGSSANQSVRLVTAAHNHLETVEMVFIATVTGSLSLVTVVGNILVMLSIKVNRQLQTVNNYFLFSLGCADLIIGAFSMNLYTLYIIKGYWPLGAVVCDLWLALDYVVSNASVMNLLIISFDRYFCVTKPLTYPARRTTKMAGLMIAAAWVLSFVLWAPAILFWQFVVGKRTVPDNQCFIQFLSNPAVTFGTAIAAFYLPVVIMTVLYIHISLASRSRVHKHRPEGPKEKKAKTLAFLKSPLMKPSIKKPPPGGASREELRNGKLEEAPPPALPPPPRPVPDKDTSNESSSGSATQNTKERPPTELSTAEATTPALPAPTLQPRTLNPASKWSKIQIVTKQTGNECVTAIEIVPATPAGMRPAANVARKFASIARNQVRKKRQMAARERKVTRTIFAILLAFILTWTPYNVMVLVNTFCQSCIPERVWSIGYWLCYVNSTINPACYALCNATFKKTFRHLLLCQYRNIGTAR
Each line names hits and unclear results; the compound was inactive in the other large screens (follow-up assays come after a bar, where shown).

COc1ccc(OC)c(C2C(C(=O)c3ccco3)=C(O)C(=O)N2CCCN2CCOCC2)c1 (centres undefined)	none (no result: Jurkat tox 60K, Htt clearance, HEK293 NFkB inh)
COC(=O)c1ccc2c(=O)n(CCCCCC(=O)N3CCN(c4ccccc4)CC3)c(=O)[nH]c2c1	M1 ag 10.8 (no result: Htt clearance) | M1 ag confirm inactive | M4 ag counter inactive
Cc1ccc(CC2C(=O)N(CC(=O)O)C(=O)C2C)cc1 (centres undefined)	none (no result: D1 allo mod, M1 ag, Jurkat tox 60K, HEK293 NFkB inh, M1 antag)
CCOC(=O)C(C)Sc1nnc(CNC(=O)c2ccc(OC)cc2)n1C1CCCCC1 (centres undefined)	M1 ag 3.3 | M1 ag confirm inconclusive | M4 ag counter inconclusive
CCCCN(CCCNC(=O)c1c(C)cc(=O)oc1C)c1ccccc1	none (no result: Jurkat tox 60K, Htt clearance)
CCC(C)[C@H](NC(=O)NCC1CCCO1)C(=O)OC (some centres undefined)	M1 ag 4.95 | M1 ag confirm inactive | M4 ag counter inactive
COc1ccc(C(=O)N2CCCC2)cc1S(=O)(=O)N1CCOCC1	none
CCOC(=O)c1coc(CNC(=O)c2c(C)oc3c2CCCC3)c1	M1 ag 15 (no result: Htt clearance) | M1 ag confirm inconclusive | M4 ag counter inactive
CC(C)Cn1c2c(c(O)c(C(=O)Nc3ccc(F)cc3)c1=O)CCCC2	M1 ag 2.98 (no result: D1 allo mod) | M1 ag confirm inconclusive | M4 ag counter inactive
COc1cc(C(=O)N(CCc2ccccc2)C2CC3CCC(C2)N3C)cc(OC)c1OC (centres undefined)	none (no result: Htt clearance)
Cc1nc(COC(=O)c2ccc(S(=O)(=O)N3CCCC3)cc2)cs1	none
CCOC(=O)c1nnc2cc(-c3ccc(Br)cc3)nn2c1C	none
O=C(CCNS(=O)(=O)c1ccc(Br)s1)N1CCN(c2ccccc2)CC1	none
Cc1noc(C)c1S(=O)(=O)Nc1ccc(C(=O)NC2CCCCCC2)cc1	none
COc1ccc(C2C(C(=O)NC(C)C)c3ccccc3C(=O)N2C)cc1OC (centres undefined)	M1 ag 3.4 (no result: Jurkat tox 60K) | M1 ag confirm inactive | M4 ag counter inactive
CCn1c(COc2ccccc2C)nnc1SCC(=O)CC(=O)Nc1ccccc1	M1 ag 3.3, M1 antag 2.7 | M1 ag confirm inconclusive | M4 ag counter inactive
CC(=O)c1ccc(Cc2cnc(N)s2)cc1	M1 ag 2.9 | M1 ag confirm inactive | M4 ag counter inactive
COc1ccc(C2C(C(=O)c3cccs3)=C(O)C(=O)N2c2nnc(C)s2)cc1OC (centres undefined)	M1 ag 68 | M1 ag confirm 96 | M4 ag counter inactive
COc1ccccc1-n1cnnc1SCC(=O)c1ccc[nH]1	none
Cn1nc(CC(=O)Nc2ccc3c(c2)CCC3)c2ccccc2c1=O	M1 ag 11 (no result: Htt clearance) | M1 ag confirm inactive | M4 ag counter inactive
CCCN(CCC)S(=O)(=O)c1ccc(C(=O)N2CCC(=O)c3ccccc32)cc1	M1 ag 3.26, M1 antag -2.76 | M1 ag confirm inactive | M4 ag counter inactive
O=C(Nc1ccc2c(c1)OCO2)C1CCCN(S(=O)(=O)Cc2ccccc2)C1 (centres undefined)	M1 ag 3.91, M1 antag -2.54 (no result: Jurkat tox 60K) | M1 ag confirm inactive | M4 ag counter inactive
NC(=O)c1c(NC(=O)CSc2nnc(Cc3ccccc3)n2Cc2ccco2)sc2c1CCC2	M1 ag 7.3 (no result: D1 allo mod) | M1 ag confirm inactive | M4 ag counter inactive
